ChEMBL document CHEMBL1268863, “Bioactive Cycloperoxides Isolated from the Puerto Rican Sponge Plakortis halichondrioides” (J Nat Prod, 2010)
Converted amounts (≈) assume the structure as drawn.

Tests used:
Plasmodium falciparum = experiment: Antimicrobial activity against chloroquine-resistant Plasmodium falciparum W2; assay type: functional, organism-based
In short: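 Chloroquine-resistant W2 strain tested, with chloroquine as positive control; IC50 reported in µg/mL.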

A2058 [1] = experiment: Cytotoxicity against human A2058 cells after 48 hrs by MTT assay; assay type: functional, cell-based; conditions: A2058, 48 h
In short: (§1)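 Cells cultured in RPMI-1640 or DMEM with 10% FBS and penicillin/streptomycin at 37 °C, 5% CO2, then seeded at 5,000/well and left overnight. Compound given at 0.1, 0.5, 1, 5, 10, 20 and 50 µM for 48 h with a DMSO vehicle control. Viability read by MTS formazan absorbance at 490 nm, in quadruplicate, and IC50 derived from the dose series.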

DU-145 [2] = experiment: Cytotoxicity against human DU145 cells at 10 uM after 48 hrs […]; assay type: functional
DU-145 [3] = experiment: Cytotoxicity against human DU145 cells after 48 hrs by MTT assay; assay type: functional, cell-based; conditions: DU-145, 48 h; in short: as §1
A2058 [4] = experiment: Cytotoxicity against human A2058 cells at 10 uM after 48 hrs […]; assay type: functional
[5] = test system: Mycobacterium tuberculosis; experiment: Antimycobacterial activity Mycobacterium tuberculosis H37Rv; assay type: functional, organism-based

Compound | IC50 (Plasmodium falciparum) [µg/mL] | IC50 (A2058 [1]) [µM] | Activity (DU-145 [2]) [%] | IC50 (DU-145 [3]) [µM] | Activity (A2058 [4]) [%] | IC50 [5] [µg/mL]
CCCCCCCCCCCCCCCC[C@]1(C)C[C@@](C)(CC(=O)OC)OO1 | > 10 | > 10 | 38 | 8 | 69 | –
CCCCCCCCCCCCCCCC[C@@](C)(O)C[C@](C)(O)CC(=O)OC | > 10 | > 10 | 81 | > 10 | 79 | –
CCCCCCCCCCCCCCCC[C@]1(C)C[C@@](C)(O)CC(=O)O1 | > 10 | > 10 | 102 | > 10 | 60 | 30 (≈ 81.4 µM)
CCCCCCCCCCCCCCCC[C@@](C)(O)C[C@]1(C)OC(=O)C[C@@H]1O | 0.6 (≈ 1.51 µM) | 24 | 79 | 24 | 75 | 13 (≈ 32.6 µM)
CCCCCCCCCCCCCCCC[C@]1(C)C[C@]2(C)OC(=O)C[C@@H]2OO1 | 0.3 (≈ 0.756 µM) | 0.8 | 13 | 2 | 8 | 68 (≈ 171 µM)
C[C@@](O)(CCCCCCCCCc1ccc(O)cc1)C[C@]1(C)OC(=O)C[C@@H]1O | 7 (≈ 17.8 µM) | > 10 | 95 | > 10 | 81 | –
CC/C=C/C=C/C=C/CCCCCCCC[C@]1(C)C[C@@](C)(CC(=O)OC)OO1 [EPIPLAKINIC ACID F METHYL ESTER] | 4 (≈ 10.2 µM) | > 10 | 92 | > 10 | 86 | 62 (≈ 158 µM)
CC/C=C/C=C/C=C/CCCCCCCC[C@@]1(C)C[C@](C)(CC(=O)O)OO1 [EPIPLAKINIC ACID F] | 3 (≈ 7.92 µM) | > 10 | 15 | 1 | 51 | 92 (≈ 243 µM)
C[C@]1(CC(=O)O)C[C@@](C)(CCCCCCCCC(=O)O)OO1 [EPIPLAKINIDIOIC ACID] | 0.3 (≈ 0.948 µM) | 3 | 31 | 4 | 23 | –
C[C@@]1(CCCCCCCCCc2ccc(O)cc2)C[C@]2(C)OC(=O)C[C@@H]2OO1 [PLAKORTOLIDE F] | – | > 10 | 62 | > 10 | 71 | 59 (≈ 151 µM)
CC/C=C/C=C/C=C/CCCCCCCC[C@]1(C)C[C@]2(C)OC(=O)C[C@@H]2OO1 [PLAKORTOLIDE J] | > 10 | > 10 | 112 | > 10 | 106 | 71 (≈ 182 µM)
